# Test results: publication PMC10928719 (ACS Infectious Diseases, 2024)
# Read-outs that look alike come from different tables or passages of the source.
# Columns and labels:
# [1] = tested on: human osteosarcoma (HOS) cells; assay: Cellular cytotoxicity; type: cell-based; details: 50% reduction in the level of ATP in HOS cells, 48 h
# How it was run: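 HOS cells grown in DMEM with 5% FBS, 5% newborn calf serum and penicillin/streptomycin, then seeded at 4000 cells/well the day before the assay. Test compound was added over 250 μM to 0.05 μM and cells were held at 37 °C for 48 h. ATP luminescence reagent was read after 20 min at room temperature. CC50 came from a nonlinear regression fit.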
# [2] = tested on: HIV-1 vector with IN mutant N155H; assay: Single-round infection assay, IN mutant N155H; type: cell-based; details: Human immunodeficiency virus 1, read-out: EC50 N155H
# How it was run: (§1)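 293 cells were co-transfected by calcium phosphate with pNLNgoMIVR–ΔLUC (16 μg; WT or IN mutant) plus pHCMV-g (4 μg) and washed ~6 h later. Supernatant was harvested 48 h later, clarified, filtered and diluted. HOS cells (4000/well) were pretreated 3 h at 37 °C with test compound (11 dilutions, 5 μM–0.0001 μM), then infected for 48 h. Luciferase was read and EC50 fitted by nonlinear regression.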
# [3] = tested on: HIV-1 vector with IN mutant G140S/Q148H; assay: Single-round infection assay, IN mutant G140S/Q148H; type: cell-based; details: Human immunodeficiency virus 1, read-out: EC50 G140S/Q148H
# How it was run: as §1
# [4] = tested on: HIV-1 vector with wild-type (WT) IN; assay: Single-round infection assay, viral construct with WT IN; type: cell-based; details: read-out: EC50 WT, single-round HIV-1 vector, HOS cells
# How it was run: as §1
# [5] = tested on: HIV-1 vector with IN mutant R263K; assay: Single-round infection assay, IN mutant R263K; type: cell-based; details: read-out: EC50 R263K, single-round HIV-1 vector
# How it was run: as §1
# [6] = tested on: HIV-1 vector with IN mutant G118R; assay: Single-round infection assay, IN mutant G118R; type: cell-based; details: for resistance / loss of potency against G118R mutant: our single-round infection assays
# How it was run: as §1
# [7] = tested on: HIV-1 vector with IN mutant S230N; assay: Single-round infection assay, IN mutant S230N; type: cell-based; details: read-out: EC50 S230N, single-round HIV-1 vector
# How it was run: as §1
# [8] = tested on: HIV-1 vector with wild-type (WT) IN; details: read-out: EC50 WT, single-round HIV-1 vector, previously reported ref 46; cited from earlier work
# [9] = tested on: HIV-1 vector with IN mutant E138K/Q148K; assay: Single-round infection assay, IN mutant E138K/Q148K; type: cell-based; details: Human immunodeficiency virus 1, read-out: EC50 E138K/Q148K
# How it was run: (§2)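 Vector carrying the mutant IN was made by calcium phosphate co-transfection of 293 cells with pNLNgoMIVR–ΔLUC (16 μg) and pHCMV-g (4 μg); supernatant was collected 48 h after washing. HOS cells were exposed 3 h at 37 °C to test compound (11 dilutions, 5 μM–0.0001 μM), then infected for 48 h. Luciferase luminescence gave EC50 by nonlinear regression; n = 4 independent experiments, each in triplicate.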
# [10] = tested on: HIV-1 vector with IN mutant G140A/Q148K; assay: Single-round infection assay, IN mutant G140A/Q148K; type: cell-based; details: Human immunodeficiency virus 1, read-out: EC50 G140A/Q148K
# How it was run: as §2
# [11] = tested on: HIV-1 vector with IN mutant G140S/Q148R; assay: Single-round infection assay, IN mutant G140S/Q148R; type: cell-based; details: Human immunodeficiency virus 1, read-out: EC50 G140S/Q148R
# How it was run: as §2
# [12] = tested on: HIV-1 vector with IN mutant L74M/G140C/Q148R; assay: Single-round infection assay, IN mutant L74M/G140C/Q148R; type: cell-based; details: Human immunodeficiency virus 1, read-out: EC50 L74M/G140C/Q148R
# How it was run: as §2
# [13] = tested on: HIV-1 vector with IN mutant T97A/G140S/Q148H; assay: Single-round infection assay, IN mutant T97A/G140S/Q148H; type: cell-based; details: Human immunodeficiency virus 1, read-out: EC50 T97A/G140S/Q148H
# How it was run: as §2
# [14] = tested on: HIV-1 vector with IN mutant E138A/G140S/Q148H; assay: Single-round infection assay, IN mutant E138A/G140S/Q148H; type: cell-based; details: Human immunodeficiency virus 1, read-out: EC50 E138A/G140S/Q148H
# How it was run: as §2
# [15] = tested on: HIV-1 vector with IN mutant E138K/G140A/Q148K; assay: Single-round infection assay, IN mutant E138K/G140A/Q148K; type: cell-based; details: Human immunodeficiency virus 1, read-out: EC50 E138K/G140A/Q148K
# How it was run: as §2
# [16] = tested on: HIV-1 vector with IN mutant E138K/G140C/Q148R; assay: Single-round infection assay, IN mutant E138K/G140C/Q148R; type: cell-based; details: Human immunodeficiency virus 1, read-out: EC50 E138K/G140C/Q148R
# How it was run: as §2
# [17] = tested on: HIV-1 vector with IN mutant E138K/G140S/Q148H; assay: Single-round infection assay, IN mutant E138K/G140S/Q148H; type: cell-based; details: Human immunodeficiency virus 1, read-out: EC50 E138K/G140S/Q148H
# How it was run: as §2
# [18] = target: Sso7d IN (HIV-1 integrase) (UniProt P12497+P39476); assay: In vitro IN strand transfer assay; type: biochemical
# [19] = tested on: HIV-1 vector with IN mutant G118R; details: single-round infection assays; cited from earlier work
# [20] = tested on: HIV-1 vector with IN mutant R263K; details: single-round infection assays; cited from earlier work
# [21] = tested on: HIV-1 vector with IN mutant G140S/Q148H; details: single-round infection assays; cited from earlier work
Compound,EC50 [2],EC50 [3],resistance / loss of potency against G118R mutant [6],EC50 [8],also measured
O=C(NCc1ccc(F)cc1F)c1cn2cc[nH]c(=O)c2c(O)c1=O [6a],457 ± 21 nM,> 5000 nM,–,–,CC50 [1]: 150000 ± 19900 nM
COCC(C)n1ccn2cc(C(=O)NCc3ccc(F)cc3F)c(=O)c(O)c2c1=O (centres unmarked) [6k],5 ± 0.7 nM,34.1 ± 5.4 nM,–,–,–
COC(Cn1ccn2cc(C(=O)NCc3ccc(F)cc3F)c(=O)c(O)c2c1=O)OC [6l],27.7 ± 2.7 nM,1150 ± 114 nM,–,–,–
CC(C)=CCC/C(C)=C/Cn1ccn2cc(C(=O)NCc3ccc(F)cc3F)c(=O)c(O)c2c1=O [6m],81.6 ± 7.6 nM,365 ± 43.3 nM,–,–,EC50 [4]: 38.9 ± 6.7 nM
O=C(NCc1ccc(F)cc1F)c1cn2c(c(O)c1=O)C(=O)NCC2 [7a],–,> 5000 nM,–,–,EC50 [5]: 148 ± 36.5 nM
COC(CN1CCn2cc(C(=O)NCc3ccc(F)cc3F)c(=O)c(O)c2C1=O)OC [7l],6.3 ± 0.7 nM,394 ± 39 nM,–,–,"EC50 ([6]; read-out: EC50 G118R, single-round HIV-1 vector, IN G118R): 36.4 ± 1.3 nM"
CC(C)CCCC(C)CCN1CCn2cc(C(=O)NCc3ccc(F)cc3F)c(=O)c(O)c2C1=O (centres unmarked) [7m],25.6 ± 4.2 nM,109 ± 20.5 nM,–,–,EC50 [4]: 21.4 ± 2.5 nM; EC50 [7]: 41.8 ± 4.2 nM
"O=C(NCc1c(F)cc(F)cc1F)c1cn2c(c(O)c1=O)C(=O)N1[C@H]3CC[C@H](C3)O[C@@H]1C2 [BIC, bictegravir]",–,–,4 ×,2.4 ± 0.4 nM,–
"C[C@H]1CO[C@@H]2Cn3cc(C(=O)NCc4ccc(F)cc4F)c(=O)c(O)c3C(=O)N12 [CAB, cabotegravir]",–,–,17 ×,1.8 ± 0.5 nM,EC50 [9]: 772 ± 72.2 nM; EC50 [10]: 393 ± 51.1 nM; EC50 [11]: 415 ± 14.5 nM; EC50 [12]: 220 ± 41.2 nM; EC50 [13]: 43.7 ± 4.2 nM; EC50 [14]: 70.2 ± 9 nM; EC50 [15]: 610 ± 8.6 nM; EC50 [16]: 134.2 ± 0.3 nM; EC50 [17]: 93 ± 6.1 nM; IC50 [18]: 381 nM
"C[C@@H]1CCO[C@H]2Cn3cc(C(=O)NCc4ccc(F)cc4F)c(=O)c(O)c3C(=O)N12 [DTG, dolutegravir]",–,–,9 ×,2.6 ± 0.3 nM,"reduction in susceptibility relative to WT, G118R [19]: > 5 fold; reduction in susceptibility relative to WT, R263K [20]: 2 fold; reduction in susceptibility relative to WT, G140S/Q148H [21]: 2 fold"
